Compound activity: PubChem, Johns Hopkins Ion Channel Center
Hits are enriched below; roughly 3.5% of the tested compounds scored in any of these assays.
RGS4 block: inhibitors of human RGS4; P49798; 0.45% of 310,000 active; AID 463165; HEK293 M3R/RGS4 inducible, Fluo-4 calcium flux; hits give high values; triggered by carbachol at its EC20; B-score at 10 µM;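 active = B-score, a plate-corrected calcium signal, over three deviations above library mean, with baseline fluorescence within five deviations of library mean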;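 also: RGS4 expression induced by doxycycline in cells with stable M3 receptor; B-score is computed from the integrated fluorescence ratio over baseline after carbachol; higher B-score means a larger calcium signal and so more RGS4 inhibition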
Target sequence (P49798 whole entry, looked up): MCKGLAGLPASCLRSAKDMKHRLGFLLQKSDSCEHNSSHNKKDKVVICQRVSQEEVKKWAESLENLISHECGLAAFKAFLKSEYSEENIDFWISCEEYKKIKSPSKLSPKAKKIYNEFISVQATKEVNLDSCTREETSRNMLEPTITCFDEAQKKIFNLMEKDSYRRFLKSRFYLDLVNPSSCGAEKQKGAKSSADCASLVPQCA
MrgX1 antag: antagonists of human MrgX1 receptor; Q96LB2; MRGX1-HEK293 calcium flux, Fluo-4, BAM8-22 antagonism; hits give low values; B-score at 10 µM; 1.3% of 310,000 active;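 active = calcium-response B-score plate-corrected more than 3 library SD below zero, starting fluorescence within 5 deviations, no agonist response on first addition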;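 also: peak minus trough fluorescence over baseline after final BAM8-22 challenge near maximal dose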
MrgX1 allo act: allosterically activates human MrgX1 receptor signaling | MrgX1-HEK293, Fluo-4 calcium flux, FDSS; hits give high values | 0.63% of 310,000 active | AID 588675 | B-score at 10 µM | Q96LB2;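 active = plate-corrected calcium response at least 3 library SD above typical, normal starting fluorescence, not activating the receptor alone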;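 also: compound read alongside a low EC10 to EC30 dose of BAM8-22 agonist; peak minus trough fluorescence over baseline measured at the second addition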
MrgX1 ag: human MrgX1 receptor agonism, primary screen. Q96LB2. MrgX1-HEK293 cells, Fluo-4 calcium fluorescence, agonist mode; hits give high values. B-score at 10 µM. 0.44% of 310,000 active. AID 588627;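 active = calcium response B-score plate-corrected fluorescence ratio at least 3 library SD, with starting fluorescence B-score inside 5 SD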
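System – MrgX1-expressing HEK293 cells · Incubation – cells plated overnight, dye loaded 0.5 h 37 °C, 0.5 h room temperature · Technique – kinetic Fluo-4 NW fluorescence of intracellular calcium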
RGS4 pot: potentiators or activators of RGS4; HEK293 M3R/inducible RGS4, carbachol calcium flux Fluo4; hits give low values; B-score at 10 µM; 0.92% of 310,000 active; AID 463111;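 active = B-score of the integrated calcium signal more than 4 SD below the library mean, with starting fluorescence not abnormally high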;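 also: negative B-score means reduced calcium response which marks RGS4 activation or potentiation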
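Assay system: Inducible-RGS4 HEK293 cells carrying M3 receptor | Schedule: Compound preincubation 20 min at room temperature before agonist | Signal: Kinetic calcium fluorescence imaging with Fluo4-AM dye, 2 µM | Read-out basis: B score from integrated fluorescence ratio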
RGS4 block valid: validation of RGS4 inhibitors; shares compounds with RGS4 block; HEK293 M3R/RGS4, carbachol calcium Fluo-4 fluorescence; carbachol added at its EC20; 0 = buffer wells, 100 = carbachol control; calcium response, % at 10 µM; 65% of 1,700 active; AID 492999;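 active = duplicate-averaged calcium response above the buffer-only control mean plus 5 SD of those controls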;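 also: integrated fluorescence ratio F max minus min over baseline F0; higher response in RGS4-induced cells means RGS4 inhibition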
M3R Ca ctr: counter-screen for RGS4 inhibitors: effect in non-induced cells; shares compounds with RGS4 block; HEK293 M3R non-induced, carbachol calcium Fluo-4; submaximal (EC20) carbachol stimulus; buffer wells 0%, carbachol control wells 100%; activity (percent), % at 10 µM; 20% of 1,900 active; call rule not given here;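 also: RGS4 induction absent so cells express M3R without RGS4; higher means more calcium signal and flags a non-specific hit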
RGS4 inh ctr2: second RGS4 inhibitor counter-screen in uninduced cells lacking carbachol; AID 493001; HEK293 M3R/RGS4 non-induced, Fluo-4 calcium, no carbachol; normalised: buffer wells 0%, carbachol wells 100%; 22% of 1,900 active; calcium response (agonist-mode artifact), % at 10 µM; shares compounds with RGS4 block;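 active = duplicate-averaged calcium rise in uninduced cells above buffer wells' mean plus 5 SD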
* marks the source's active call; other numbers are inactive results; i = inactive; x = no result given.

SMILES | RGS4 block | MrgX1 antag | MrgX1 allo act | MrgX1 ag | RGS4 pot | RGS4 block valid | M3R Ca ctr | RGS4 inh ctr2
COc1ccc2c(c1)-c1nc(NC(=O)c3ccco3)sc1CC2 | 17* | i | i | i | i | 48%* | 59%* | i
Cc1cccc(CN2C(=O)/C(=C\c3ccc(C(=O)NCCCN4CCN(C)CC4)cc3)Oc3ccccc32)c1 | i | i | i | i | i | x | x | x
COc1ccc2cc(C3C(C#N)=C(N)OC(C)=C3C(C)=O)c(Cl)nc2c1 (stereo not given) | 5.6* | i | i | i | i | 32%* | i | i
COC(=O)C/C(N)=C(\C#N)C(=O)OC | i | i | i | i | i | x | x | x
c1cncc(CNc2nc(-c3cccnc3)nc3ccccc23)c1 | i | i | i | i | i | x | x | x
COc1ccc(OC)c(/C=C2\SC(=S)N(Cc3cccnc3)C2=O)c1 | i | i | i | i | i | x | x | x
COc1cccc(OC)c1NC(=O)c1nc2c(nnn2Cc2ccccc2Cl)c(=O)[nH]1 | 5.5* | i | i | i | i | 14%* | i | i
O=C(CN1CCCCC1)NNc1nc(-c2ccccc2)c2cc(Br)ccc2n1 | i | i | i | i | i | x | x | x
Cc1ncc(CO)c(/C=N/NC(=O)c2ccc(O)cc2)c1O | i | i | i | i | i | x | i | 8.0%*
CCOC(=O)c1ccc(OC)c(OC)c1Cl | i | i | i | i | i | x | x | x
Cc1ccc(C=Nc2ccc(N(C)C)cc2)o1 | 5.3* | i | i | i | i | 10%* | i | i
O=C(/C=C/c1ccc(NC(=O)c2ccccc2-c2ccccc2C(=O)O)cc1)c1ccccc1 | 28* | i | i | i | i | 60%* | i | 13%*
CC1CCN(c2c(NCC3CCC(C(=O)NCCCc4ccccc4)CC3)c(=O)c2=O)CC1 (stereo not given) | 6.4* | i | i | i | i | 6.0%* | i | i
COc1ccc(-c2nnc(SCc3ccccn3)n2C)cc1 | i | i | i | i | i | x | x | x
Nn1c(Nc2ccccc2)nc2sc3c(c2c1=O)CCCC3 | i | i | i | i | i | i | i | i
COC(=O)c1cc(C)nc2c1C(=O)C(=O)C=C2N1CCOCC1 | 21* | i | i | i | i | 34%* | i | i
COc1ccc(C2CC(c3ccccc3)Nc3nc(NC(=O)c4ccco4)nn32)cc1 (stereo not given) | i | i | i | i | i | x | x | x
CCNc1ccc(Br)cc(C(=O)/C=C/c2ccc(Cl)cc2)c1=O | i | i | i | i | i | x | x | x
CSc1ccccc1NC(=O)C1=CC(c2ccc(C)cc2)=NS(=O)(=O)N1C | i | i | i | i | i | x | x | x
O=C(Cc1ccc([N+](=O)[O-])cc1)c1ccc(O)cc1O | i | i | i | i | i | x | x | x
COC(=O)c1cc2c(ccn2-c2ccc(F)cc2)n1CC(C)C | 11* | i | i | i | i | 36%* | i | i
O=C(COC(=O)CCCNC(=O)c1ccc(Cl)cc1)Nc1cc(Cl)c(Cl)cc1Cl | i | i | i | i | i | x | x | x
